Assay results published in ChEMBL document CHEMBL4038330, “Discovery of Potent Orally Active Protease-Activated Receptor 1 (PAR1) Antagonists Based on Andrographolide” (J Med Chem, 2017).

System: Plasma
Test: Stability in Wistar rat assessed as parent compound level in plasma at 10 mg/kg, po administered as single dose measured at 3 hrs post dose by LC-HRMS analysis
Type: ADME, organism-based
Settings: in vivo
Summary of the method: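 Rats dosed orally at 10 mg/kg or 5 mg/kg. Plasma taken at 3.0 h after dosing. Parent and metabolites detected by extracted ion chromatograms.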

Stability	Structure (SMILES)
Unstable	C[C@@]1(C=O)[C@H](O)CC[C@@]2(C)[C@H](/C=C/c3ccc(-c4cccc(F)c4)cn3)[C@@]3(CC[C@H]12)CO3

Target: T1, Proteinase-activated receptor 1 (Homo sapiens, UniProt P25116)
T1 sequence (P25116 whole entry): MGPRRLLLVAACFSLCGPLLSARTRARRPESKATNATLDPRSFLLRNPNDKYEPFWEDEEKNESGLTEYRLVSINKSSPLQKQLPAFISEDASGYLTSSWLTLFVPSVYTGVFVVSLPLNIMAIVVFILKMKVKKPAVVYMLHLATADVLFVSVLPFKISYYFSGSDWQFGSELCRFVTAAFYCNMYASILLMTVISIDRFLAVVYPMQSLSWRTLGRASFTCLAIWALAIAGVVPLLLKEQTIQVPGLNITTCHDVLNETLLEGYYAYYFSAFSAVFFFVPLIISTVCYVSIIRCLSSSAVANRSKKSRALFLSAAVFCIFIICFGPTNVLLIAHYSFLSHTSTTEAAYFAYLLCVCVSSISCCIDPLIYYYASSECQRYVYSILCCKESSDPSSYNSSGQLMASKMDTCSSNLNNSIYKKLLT
Test: Antagonist activity at human PAR1 expressed in HEK293 cells co-expressing Galpha15 assessed as inhibition of haTRAP-induced calcium mobilization preincubated for 15 mins followed by haTRAP addition by calcium-4 dye based FLIPR assay
Type: functional, cell-based
Settings: not given

IC50 [µM]	Structure (SMILES)
> 100	CC(=O)O[C@@H]1CC[C@@]2(C)[C@@H]3C(=O)OC[C@H]3CC[C@@H]2[C@]1(C)/C=C/c1ccc(-c2cccc(F)c2)cn1
> 100	C[C@@]1(C=O)[C@H](O)CC[C@@]2(C)[C@H](/C=C/c3ccc(-c4cccc(F)c4)cn3)[C@@H](C3SCCS3)CC[C@H]12
9.5	C[C@]1(CO)[C@H]2CC[C@@]3(CO3)[C@@H](/C=C/c3ccc(-c4cccc(C(F)(F)F)c4)cn3)[C@]2(C)CC[C@H]1O
8.7	COC(=O)[C@]1(C)[C@H](OC(N)=O)CC[C@@]2(C)[C@H](/C=C/c3ccc(-c4cccc(F)c4)cn3)[C@@]3(CC[C@@H]21)CO3
> 100	C[C@@]1(/C=C/c2ccc(-c3cccc(F)c3)cn2)[C@@H](OS(C)(=O)=O)CC[C@@]2(C)[C@@H]3C(=O)OC[C@H]3CC[C@H]12
3	C[C@@]1(C=O)[C@H](O)CC[C@@]2(C)[C@H](/C=C/c3ccc(-c4cccc(F)c4)cn3)[C@@]3(CC[C@H]12)CO3
> 100	CCCC(=O)O[C@@H]1CC[C@@]2(C)[C@H](/C=C/c3ccc(-c4cccc(F)c4)cn3)[C@@]3(CC[C@@H]2[C@]1(C)C(=O)OC)CO3
> 100	C[C@@]1(C=O)[C@H](O)CC[C@@]2(C)[C@H](/C=C/c3ccc(-c4cccc(F)c4)c[n+]3[O-])[C@@]3(CC[C@H]12)CO3
> 100	CC1(C)OC[C@@]2(C)[C@H]3CC[C@@]4(CO4)[C@@H](/C=C/c4ccc(-c5cccc(C(F)(F)F)c5)cn4)[C@]3(C)CC[C@H]2O1
> 100	CC(=O)O[C@H]1CC[C@@]2(C)[C@@H]3C(=O)OC[C@H]3CC[C@@H]2[C@]1(C)/C=C/c1ccc(-c2cccc(F)c2)cn1
> 100	C[C@H]1CC[C@@H]2C(C)(C)C=CC[C@@]2(C)[C@@H]1/C=C/c1ccc(-c2cccc(F)c2)cn1
> 100	CC(=O)O[C@@H]1CC[C@@]2(C)[C@@H]3C(=O)OC[C@H]3CC[C@@H]2[C@@]1(C)/C=C/c1ccc(-c2cccc(F)c2)cn1
> 100	C[C@@]1(/C=C/c2ccc(-c3cccc(F)c3)cn2)[C@H](O)CC[C@@]2(C)[C@@H]3C(=O)OC[C@H]3CC[C@H]12
10	C[C@]1(CO)[C@H]2CC[C@@]3(CO3)[C@@H](CCc3ccc(-c4cccc(C(F)(F)F)c4)cn3)[C@]2(C)CC[C@H]1O
> 100	COC(=O)[C@]1(C)[C@H](OC(C)=O)CC[C@@]2(C)[C@H](/C=C/c3ccc(-c4cccc(F)c4)cn3)[C@@]3(CC[C@@H]21)CO3
21	C[C@]1(/C=C/c2ccc(-c3cccc(F)c3)cn2)[C@H]2CC[C@@H]3COC(=O)[C@H]3[C@]2(C)CC[C@H]1OC(N)=O
14	C[C@]1(CO)[C@H]2CC[C@@]3(CO3)[C@@H](CCc3ccc(-c4cccc(F)c4)cn3)[C@]2(C)CC[C@H]1O
> 100	C[C@]1(/C=C/c2ccc(-c3cccc(F)c3)cn2)[C@@H](OC(N)=O)CC[C@@]2(C)[C@@H]3C(=O)OC[C@H]3CC[C@H]12
17	CNC[C@@]1(C)[C@H]2CC[C@@]3(CO3)[C@@H](/C=C/c3ccc(-c4cccc(F)c4)cn3)[C@]2(C)CC[C@H]1O
> 100	C[C@@]1(/C=C/c2ccc(-c3cccc(F)c3)cn2)[C@H]2CC[C@@H]3COC(=O)[C@H]3[C@]2(C)CC[C@H]1OS(C)(=O)=O
> 100	CCOC(=O)O[C@@H]1CC[C@@]2(C)[C@H](/C=C/c3ccc(-c4cccc(F)c4)cn3)[C@@H](C)CC[C@@H]2C1(C)C
32	CC1CC[C@@H]2C(C)(C)[C@H](OC(N)=O)CC[C@@]2(C)[C@@H]1/C=C/c1ccc(-c2cccc(F)c2)cn1 (single isomer, unassigned)
1.5	CC1CC[C@@H]2[C@](C)(C=O)[C@H](O)CC[C@@]2(C)[C@@H]1/C=C/c1ccc(-c2cccc(F)c2)cn1 (single isomer, unassigned)
> 100	CC(=O)O[C@@H]1CC[C@@]2(C)[C@H](/C=C/c3ccc(-c4cccc(F)c4)cn3)C(C)CC[C@@H]2C1(C)C (single isomer, unassigned)

The remaining lines, values behind:

Structure (SMILES)	IC50 [µM]
CO[C@@H]1CC[C@]2(C)[C@H](CC[C@@]3(CO3)[C@H]2/C=C/c2ccc(-c3cccc(F)c3)cn2)[C@]1(C)CO	14
C[C@@]1(/C=C/c2ccc(-c3cccc(F)c3)cn2)[C@H]2CC[C@@H]3COC(=O)[C@H]3[C@]2(C)CC[C@H]1OC(N)=O	12
C[C@]1(/C=C/c2ccc(-c3cccc(F)c3)cn2)[C@H]2CC[C@@H]3COC(=O)[C@H]3[C@]2(C)CC[C@@H]1O	19
C[C@@]1(/C=C/c2ccc(-c3cccc(F)c3)cn2)[C@@H](OC(N)=O)CC[C@@]2(C)[C@@H]3C(=O)OC[C@H]3CC[C@H]12	20
CC1(C)OC[C@@]2(C)[C@H]3CC[C@@]4(CO4)[C@@H](/C=C/c4ccc(-c5cccc(F)c5)cn4)[C@]3(C)CC[C@H]2O1	> 100
CCCC(=O)O[C@H]1CC[C@@]2(C)[C@@H]3C(=O)OC[C@H]3CC[C@@H]2[C@]1(C)/C=C/c1ccc(-c2cccc(F)c2)cn1	> 100
C[C@]1(CN)[C@H]2CC[C@@]3(CO3)[C@@H](/C=C/c3ccc(-c4cccc(F)c4)cn3)[C@]2(C)CC[C@H]1O	23
CCCC(=O)O[C@@H]1CC[C@@]2(C)[C@H](/C=C/c3ccc(-c4cccc(F)c4)cn3)[C@@H](C)CC[C@@H]2C1(C)C	> 100
C[C@]1(CO)[C@H]2CC[C@](C)(O)[C@@H](/C=C/c3ccc(-c4cccc(F)c4)cn3)[C@]2(C)CC[C@H]1O	55
COC[C@@]1(C)[C@H]2CC[C@@]3(CO3)[C@@H](/C=C/c3ccc(-c4cccc(F)c4)cn3)[C@]2(C)CC[C@H]1O	8.1
C[C@]1(C=O)[C@H](O)CC[C@@]2(C)[C@H](/C=C/c3ccc(-c4cccc(F)c4)c[n+]3[O-])[C@@]3(CC[C@H]12)CO3	> 100
C[C@@]1(/C=C/c2ccc(-c3cccc(F)c3)cn2)[C@H]2CC[C@@H]3COC(=O)[C@H]3[C@]2(C)CC[C@@H]1O	> 100
C[C@@]12CC[C@@H](O)[C@@](C)(C(=O)O)[C@H]1CC[C@@]1(CO1)[C@H]2/C=C/c1ccc(-c2cccc(F)c2)cn1	29
C[C@]1(/C=C/c2ccc(-c3cccc(F)c3)cn2)[C@H](O)CC[C@@]2(C)[C@@H]3C(=O)OC[C@H]3CC[C@H]12	> 100
CCCC(=O)O[C@@H]1CC[C@@]2(C)[C@@H]3C(=O)OC[C@H]3CC[C@@H]2[C@@]1(C)/C=C/c1ccc(-c2cccc(F)c2)cn1	> 100
CC1CC[C@@H]2C(C)(C)[C@H](OS(C)(=O)=O)CC[C@@]2(C)[C@@H]1/C=C/c1ccc(-c2cccc(F)c2)cn1 (single isomer, unassigned)	87
C[C@@]12CC[C@@H](O)[C@@](C)(C3SCCS3)[C@H]1CCC(C1SCCS1)[C@H]2/C=C/c1ccc(-c2cccc(F)c2)cn1 (single isomer, unassigned)	> 100
